Source: PubChem
Shown are actives, neighbours in structure and some others; about 4.6% of the full set was active somewhere.
HDAC3 inhib – HDAC3 deacetylase inhibitors, primary screen, biochemical, fluorescence, cell-free homogeneous; Histone deacetylase 3 (Homo sapiens), O15379; recombinant HDAC3, fluorogenic peptide/trypsin coupled; inhibition, % at 8.3 µM; actives 0.15% (n = 320,000); AID 2718, 2010; in the data active means inhibition above about 26%, passing the limit was not always enough
Target sequence (O15379 whole entry, looked up): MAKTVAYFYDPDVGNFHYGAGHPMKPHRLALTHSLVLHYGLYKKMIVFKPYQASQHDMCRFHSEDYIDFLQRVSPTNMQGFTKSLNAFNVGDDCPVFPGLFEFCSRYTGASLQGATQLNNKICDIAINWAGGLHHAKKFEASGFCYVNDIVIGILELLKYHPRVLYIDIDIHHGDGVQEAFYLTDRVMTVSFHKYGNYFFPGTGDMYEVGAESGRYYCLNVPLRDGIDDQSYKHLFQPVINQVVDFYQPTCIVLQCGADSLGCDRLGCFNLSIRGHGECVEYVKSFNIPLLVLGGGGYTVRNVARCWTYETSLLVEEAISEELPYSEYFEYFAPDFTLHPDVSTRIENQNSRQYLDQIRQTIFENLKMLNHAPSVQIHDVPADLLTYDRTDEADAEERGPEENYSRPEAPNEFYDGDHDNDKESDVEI
M18AAP inhibitor – PfM18AAP inhibitors, malaria aminopeptidase, primary screen, biochemical, QFRET, recombinant enzyme | H-Glu-NHMec fluorogenic cleavage | actives 1.2% (n = 290,000) | AID 1822, 2009 | M18 aspartyl aminopeptidase (Plasmodium falciparum 3D7) | inhibition, % at 7.35 µM;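 active means inhibition above the campaign mean inhibition over all tested compounds plus 3 SD, cut at about 28% in these data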;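 further: 0% = plate median of test compound wells and 100% = 2 mM ZnCl2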
Rtt109 Vps75 – inhibitors of C. albicans Rtt109/Vps75 HAT, primary screen, biochemical, ThioGlo CoA-SH fluorescence, plate reader | actives 0.16% (n = 330,000) | inhibition, % at 34.9 µM | purified Rtt109/Vps75, 4 h | Histone acetyltransferase RTT109 (Candida albicans (strain SC5314 / ATCC MYA-2876)), … | AID 540336, 2011;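 active means inhibition of at least 50% in every replicate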
FAS TE block – FAS thioesterase domain inhibitors, primary screen, biochemical, fluorescence intensity, uHTS. Fatty acid synthase (Homo sapiens), P49327. recombinant FAS-TE, OMFH fluorogenic substrate, fluorescence endpoint. inhibition, % at 15 µM. actives 0.67% (n = 360,000). AID 602261, 2012;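 active means compounds whose normalised, plate-corrected inhibition of enzyme fluorescence in the single-dose primary screen is 50% or more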;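 further: 0% = DMSO with enzyme and 100% = substrate without enzyme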
ALR H2O2 inh – inhibitors of human ALR sulfhydryl oxidase, primary screen, biochemical, H2O2 detection, HRP-luminol luminescence, single point. purified ALR, DTT oxidation. actives 3.8% (n = 290,000). inhibition, % (test concentration not listed). FAD-linked sulfhydryl oxidase ALR (Homo sapiens), P55789;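 active means mean replicate inhibition above about 79%, with every replicate also reaching it, limit read from the data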
UCH37 inh – inhibitors of human UCH37 deubiquitinase, primary screen, biochemical, Ub-AMC cleavage, fluorescence | Ubiquitin carboxyl-terminal hydrolase isozyme L5 (Homo sapiens), Q9Y5K5 | purified proteasome/UCH37 | inhibition, % (no concentration beside the values) | actives 0.33% (n = 330,000) | AID 588478, 2011;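 active means mean inhibition over replicate wells above about 20%, limit read from the data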;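 further: 0% = compound-free wells with enzyme and 100% = wells lacking proteasome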
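system = Proteasome-associated human UCH37 deubiquitinase | amount = 0.15 nM proteasome as dispensed | medium = pH 7.4 Tris-HCl (50 mM) with ovalbumin, ATP-MgCl2, DTT | incubation = 30 min preincubation with enzyme, 25 min cleavage at room temperature | detection = AMC fluorescence 355/460 nm | read-out basis = percent inhibition | controls = no-proteasome and no-compound wells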
An asterisk follows results filed as active; / = no result shown; ! = not active in a repeat.

SMILES | HDAC3 inhib | M18AAP inhibitor | Rtt109 Vps75 | FAS TE block | ALR H2O2 inh | UCH37 inh
Cc1cc(SCC(=O)NN=Cc2ccco2)nc2ccccc12 | / | / | / | / | / | 2
CN(C)c1ccc(-n2cc3c(=O)n(C)c(=O)n(C)c3c2)cc1 | -7 | -2 | -2 | 3 | 99* | -36
CCc1c(C)sc(NC(=O)c2cc(-c3ccco3)on2)c1C#N | 4 | -15 | -3 | 8 | 35 | -26
Oc1c(C(c2cccs2)N2CCN(c3ccccc3)CC2)sc2ncnn12 (centres undefined) | 6 | 17 | 5 | -55 | 97* | 4
N#Cc1c2n(c3c(=O)n(Cc4ccccc4)cnc13)CCCC2 | 4 | 1 | -1 | 3 | 84* | 0
CCCNC(=O)CC(C)=NNC(=O)C(=O)Nc1ccccn1 | / | / | / | / | / | 2
Cc1ccc(C(=O)NCCc2nnc3ccc(SCC(=O)Nc4ccccc4F)nn23)cc1 | 6 | 6 | 3 | 21 | 97* | 0
COc1cc(/C=C/c2ccc(O)cc2)cc(OC)c1 | -1 | -4 | -3 | 10 | 80* | -4
Nc1ccc2nc(N3CCOCC3)sc2c1 | 6 | 0 | -3 | -9 | 99* | 3
C=CCn1c(N)c(C(=O)NCc2cccnc2)sc1=S | 5 | -2 | 13 | 1 | 98* | 8
Cc1cccc(Nc2ccc(S(=O)(=O)N3CCOCC3)cc2[N+](=O)[O-])c1 | 1 | / | -6 | 25 | 0 | 2
Cc1c(C(=O)NN=Cc2cccs2)nnn1-c1nonc1N | / | / | / | / | / | 4
CC(NCc1ccc(N(C)C)cc1)C1CC2CCC1C2 (centres undefined) | -3 | 5 | / | -7 | 98* | 2
Oc1ccc(-c2nnc(Nc3cccc(O)c3)c3ccccc23)cc1 | 4 | -2 | -1 | -3 | 98* | -7
C=CC[C@H](CC(=O)N[C@H](CO)Cc1ccccc1)C(=O)N[C@@H](COC(=O)[C@@H](CC=C)CC(=O)OC(C)(C)C)Cc1c[nH]c2ccccc12 | 32* | / | -5 | 6 | 3 | 5
COC(=O)[C@H](C)NC(=O)c1cc2c(cn1)[nH]c1ccccc12 | 4 | 21 | 0 | -6 | -16 | /
CC(C)c1ccc(NC2CCCN(C(=O)c3cscn3)C2)cc1 (centres undefined) | 10 | -2 | -3 | -1 | 99* | 2
CCCOc1ccc(C=NNc2cccc([N+](=O)[O-])c2)c(O)c1 | / | / | / | / | / | 5
O=C(NCC1CC1)c1cccs1 | / | / | / | -3 | / | /
COc1ccc(C=NNc2nc3ccccc3c(=O)n2-c2ccccc2)cc1OC | / | / | / | / | / | 1
COc1ccc(N(C(=O)c2ccncc2)S(=O)(=O)c2cccc([N+](=O)[O-])c2)cc1 | 0 | -13 | -1 | 18 | 6 | 3
CC(=O)NC1C(=O)N(CCN2CCOCC2)c2ccc(C)cc21 (centres undefined) | -9 | 48* | -9 | 2 | -8 | 14
COc1ccc(S(=O)(=O)N(Cc2cccs2)C2CCCC2)cc1 | 7 | -6 | 5 | 24 | 99* | 3
O=C(N/N=C(\CC(=O)c1cccs1)C(F)(F)F)c1ccncc1 | 8 | 13 | -16 | 1 | 98* | /
C=CCn1c(SCC(=O)Nc2ccc(Br)cc2)nc(O)c(CC)c1=O | 5 | -3 | 2 | -7 | 98* | 8
SMILES | HDAC3 inhib | M18AAP inhibitor | Rtt109 Vps75 | FAS TE block | ALR H2O2 inh | UCH37 inh
CCN(CC)CCNC(=O)CS(=O)Cc1nc(-c2ccccc2Cl)oc1C (centres undefined) | -10 | -4 | -9 | -6 | 99* | 3
Oc1ccc(C2CNCCc3c2cc(O)c(O)c3Cl)cc1 (centres undefined) | -23 | / | 3 | 2 | 99*! | 2
Cc1ccnc(N/C=C(/NC(=O)c2ccccc2)C(=O)NN=Cc2ccc(F)cc2)n1 | / | / | / | / | / | 8
COc1cc(C(=O)NN=Cc2ccc(OC(=O)c3cccc(C)c3)cc2)ccc1O | / | / | / | / | / | 1
CC(=NNC(=O)CSc1nc(C)cc(C)n1)c1cccc([N+](=O)[O-])c1 | / | / | / | / | / | -1
COc1ccc(NC2CCCN(C(=O)c3cn(C)c4ccccc34)C2)cc1 (centres undefined) | 1 | 2 | 3 | -4 | 99* | 0
Nn1c(SCC(=O)Nc2ccc3c(c2)OCO3)nnc1C1CC1 | -1 | 5 | 2 | -6 | -18 | -2
